Values joined by “and” are separate entries in the source; they are usually repeats but may differ in a detail not shown here. Equal values may be shown once.
System: U2OS
Experiment: Multiplex assay against U2OS
Format: toxicity, cell-based
Details: human, number of replicates 2
In short: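 Live cells were stained at seeding with Hoechst33342, BioTracker Green Microtubule Cytoskeleton Dye, MitoTracker Red and Annexin V Alexa Fluor 680, then imaged on a CQ1 microscope at 37°C and 5% CO2 after compound addition. CellPathfinder machine-learning gating split cells into Hoechst high-intensity objects or normal cells. Normal cells were split into healthy, pyknosed or fragmented nuclei, and pyknosed cells into mitotic or apoptotic. Tubulin, mitochondrial-mass and membrane-permeability phenotypes are per cents of healthy-nucleus cells.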

[1] = 12 h, 1 µM, compound concentration 1 uM
[2] = 12 h, 10 µM, compound concentration 10 uM
[3] = 24 h, 1 µM, compound concentration 1 uM
[4] = 24 h, 10 µM, compound concentration 10 uM
[5] = 48 h, 1 µM, compound concentration 1 uM
[6] = 48 h, 10 µM, compound concentration 10 uM

In the case of `c1ccc2c(-c3coc4cc(-c5ccc(N6CCNCC6)cc5)cnc34)ccnc2c1`, the “Population Healthy Nuclei (%)” value [1] is reported as 82% and 84%, the “Population Mitochondria Different-Phenotype (%)” value [1] is reported as 0% and 2% and the “Population Normal (%)” value [1] is reported as 100%. The “Population Pyknosed Nuclei (%)” value [1] was 0% and 10%, the “Population Tubulin-Different-Phenotype (%)” value [1] was 84% and 81% and the “Population Apoptotic (%)” value [2] was 93% and 90%. For the same compound, the “Population Healthy Nuclei (%)” value [2] was 0% and 6%, the “Population Mitochondria Different-Phenotype (%)” value [2] was 100% and 75% and the “Population Mitotic Cells (%)” value [2] was 6% and 10%. The “Population Normal (%)” value [2] was 100% and 98%, the “Population Pyknosed Nuclei (%)” value [2] was 95% and 60% and the “Population Tubulin-Different-Phenotype (%)” value [2] was 100%. The “Total Cell Count” value [2] was 163 and 67, the “Population Apoptotic (%)” value [3] was 100% and 76% and the “Population Healthy Nuclei (%)” value [3] was 91% and 82%. The “Population Mitochondria Different-Phenotype (%)” value [3] was 0%, the “Population Mitotic Cells (%)” value [3] was 0% and 23% and the “Population Normal (%)” value [3] was 100%. For the same compound, the “Population Pyknosed Nuclei (%)” value [3] was 2% and 10%, the “Population Tubulin-Different-Phenotype (%)” value [3] was 81% and 82% and the “Population Apoptotic (%)” value [4] was 92% and 87%. The “Population Healthy Nuclei (%)” value [4] was 0% and 4%, the “Population Mitotic Cells (%)” value [4] was 7% and 12% and the “Population Normal (%)” value [4] was 98% and 97%. For the same compound, the “Population Pyknosed Nuclei (%)” value [4] was 93% and 56%, the “Population Tubulin-Different-Phenotype (%)” value [4] was 100% and 66% and the “Total Cell Count” value [4] was 160 and 71. For the same compound, the “Population Apoptotic (%)” value [5] was 75%, the “Population Healthy Nuclei (%)” value [5] was 83% and 84% and the “Population Mitochondria Different-Phenotype (%)” value [5] was 0%. For the same compound, the “Population Mitotic Cells (%)” value [5] was 25%, the “Population Normal (%)” value [5] was 100% and the “Population Pyknosed Nuclei (%)” value [5] was 6% and 10%. For the same compound, the “Population Tubulin-Different-Phenotype (%)” value [5] was 87%, the “Population Apoptotic (%)” value [6] was 91% and the “Population Healthy Nuclei (%)” value [6] was 8% and 1%. The “Population Mitotic Cells (%)” value [6] was 8%, the “Population Normal (%)” value [6] was 98% and the “Population Pyknosed Nuclei (%)” value [6] was 39% and 87%. For the same compound, the “Population Tubulin-Different-Phenotype (%)” value [6] was 57% and 100% and the “Total Cell Count” value [6] was 87 and 164.

— ChEMBL document CHEMBL5303300, “EUbOPEN Chemogenomics Library - Multiplex” (2023)
